Assay results from ChEMBL document CHEMBL4725484, “Oxetanyl Sulfoxide MMS-350 Ameliorates Pulmonary Fibrosis In Vitro, In Vivo, and Ex Vivo” (ACS Med Chem Lett, 2020).
Blank lines part the entries; values can stand above or below the compound they belong to. Active and inactive are the calls of the source. The rule behind the calls is not given here.

Tests used:
Primary lung fibroblast [1] = assay: Antifibrotic activity against TGFbeta1-induced fibrosis in human primary lung fibroblasts assessed as decrease in fibronectin protein level at 10 to 60 ug/ml measured after 72 hrs by immunoblotting analysis; format: functional, tissue-based; settings: dose microg/ml 10-60, time 72.0 hrs
Outline: (§1)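 Primary human fibroblasts were exposed for 72 h to vehicle (DMSO), TGFβ1, or TGFβ1 plus compound at the indicated concentrations. Fibrotic factors in cell lysates and conditioned medium were detected by immunoblotting, with GAPDH as internal control.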

Primary lung fibroblast [2] = assay: Antifibrotic activity against TGFbeta1-induced fibrosis in human primary lung fibroblasts assessed as decrease in CTGF protein level at 10 to 60 ug/ml measured after 72 hrs by immunoblotting analysis; format: functional, tissue-based; settings: dose microg/ml 10-60, time 72.0 hrs; outline: as §1
Primary lung fibroblast [3] = assay: Antifibrotic activity against TGFbeta1-induced fibrosis in human primary lung fibroblasts assessed as decrease in IGFBP-3 protein level at 10 to 60 ug/ml measured after 72 hrs by immunoblotting analysis; format: functional, tissue-based; settings: dose microg/ml 10-60, time 72.0 hrs; outline: as §1
Primary lung fibroblast [4] = assay: Antifibrotic activity against TGFbeta1-induced fibrosis in human primary lung fibroblasts assessed as decrease in collagen type-1 protein level at 10 to 60 ug/ml measured after 72 hrs by immunoblotting analysis; format: functional, tissue-based; settings: dose microg/ml 10-60, time 72.0 hrs; outline: as §1
Primary lung fibroblast [5] = assay: Antifibrotic activity against TGFbeta1-induced fibrosis in human primary lung fibroblasts assessed as decrease in alpha-SMA protein level at 10 to 60 ug/ml measured after 72 hrs by immunoblotting analysis; format: functional, tissue-based; settings: dose microg/ml 10-60, time 72.0 hrs; outline: as §1
Primary lung fibroblast [6] = assay: Antifibrotic activity against TGFbeta1-induced fibrosis in human primary lung fibroblasts assessed as decrease in alpha-SMA protein level at 500 ug/ml treated at 30 mins to 6 hrs post TGFbeta1 stimulation by immunoblotting analysis; format: functional, tissue-based; settings: dose 500.0 µg/ml, time 6.5 hrs
Outline: (§2)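 Therapeutic-timing design in fibroblasts: 500 μg/mL compound was added together with 10 ng/mL TGFβ1 or 30 min to 6 h after TGFβ1. Profibrotic factors were then assessed by immunoblotting.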

Primary lung fibroblast [7] = assay: Antifibrotic activity against TGFbeta1-induced fibrosis in human primary lung fibroblasts assessed as decrease in TGFbeta1-induced fibronectin protein level at 500 ug/ml treated at 30 mins to 6 hrs post TGFbeta1 stimulation by immunoblotting analysis; format: functional, tissue-based; settings: dose 500.0 µg/ml, time 6.5 hrs; outline: as §2
Mus musculus [8] = assay: Antifibrotic activity against bleomycin-induced C57BL/6J mouse lung fibrosis model at 2%, po via gavage administered as single dose measured after 14 days by hematoxylin and eosin staining based microscopic analysis; format: functional, organism-based; settings: time day 14
Outline: (§3)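 Mouse groups received PBS, bleomycin, or bleomycin plus 2% compound. Lung histology was assessed 14 days post-treatment. Lung COL1A2 mRNA was measured at 5 days, normalized to GAPDH. Lung hydroxyproline (total collagen) was measured at 14 days. Data are mean ± SD.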

Mus musculus [9] = assay: Antifibrotic activity against bleomycin-induced C57BL/6J mouse lung fibrosis model assessed as reduction in COL1A2 mRNA level at 2%, po via gavage administered as single dose measured within 5 days by qRT-PCR analysis; format: functional, organism-based; settings: time day <=5; outline: as §3
Zone of skin [10] = assay: Antifibrotic activity against TGFbeta1-induced dermal fibrosis in human skin assessed as reduction in COL1A1 expression level stimulated with TGFbeta1 for 24 hrs followed by compound treatment at 500 ug/ml measured after 72 hrs by qRT-PCR analysis; format: functional, tissue-based; settings: Skin of body, dose 500.0 µg/ml
Outline: (§4)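 Human skin in organ culture was treated with vehicle (1× PBS) or 10 ng/mL TGFβ1, then given 500 μg/mL compound 24 h later. CTGF expression in whole skin was read 24 h after compound addition. COL1A1 and FN expression in whole skin were read 72 h after compound addition.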

Zone of skin [11] = assay: Antifibrotic activity against TGFbeta1-induced dermal fibrosis in human skin assessed as reduction in fibronectin expression level stimulated with TGFbeta1 for 24 hrs followed by compound treatment at 500 ug/ml measured after 72 hrs by qRT-PCR analysis; format: functional, tissue-based; settings: Skin of body, dose 500.0 µg/ml; outline: as §4
Primary lung fibroblast [12] = assay: Antifibrotic activity against TGFbeta1-induced fibrosis in human primary lung fibroblasts assessed as decrease in alpha-SMA protein level at 500 ug/ml measured after 72 hrs by immunoblotting analysis; format: functional, tissue-based; settings: dose 500.0 µg/ml
Outline: (§5)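 Primary human fibroblasts received vehicle, 10 ng/mL TGFβ1, 500 μg/mL compound, or TGFβ1 plus compound for 72 h. Vehicles were 4 mM HCl/0.1% BSA for TGFβ1 and 1× PBS for compound. Cell lysates and conditioned medium were immunoblotted with GAPDH as internal control. Densitometry is expressed as mean relative change versus vehicle or internal control ± SDEV, N = 3.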

[13] = Solubility of the compound in water; format: physicochemical; settings: buffer
Primary lung fibroblast [14] = assay: Antifibrotic activity in human primary lung fibroblasts assessed as decrease in collagen type-1 protein level at 500 ug/ml measured after 72 hrs by immunoblotting analysis; format: functional, tissue-based; settings: dose 500.0 µg/ml; outline: as §5
[15] = Lipophilicity, log P of the compound; format: physicochemical; settings: octanol/water
Zone of skin [16] = assay: Antifibrotic activity against TGFbeta1-induced dermal fibrosis in human skin assessed as reduction in CTGF expression level stimulated with TGFbeta1 for 24 hrs followed by compound treatment at 500 ug/ml measured after 24 hrs by QRT-PCR analysis; format: functional, tissue-based; settings: Skin of body, dose 500.0 µg/ml; outline: as §4
Primary lung fibroblast [17] = assay: Antifibrotic activity against TGFbeta1-induced fibrosis in human primary lung fibroblasts assessed as decrease in collagen type-1 protein level at 500 ug/ml measured after 72 hrs by immunoblotting analysis; format: functional, tissue-based; settings: dose 500.0 µg/ml; outline: as §5
Primary lung fibroblast [18] = assay: Antifibrotic activity in human primary lung fibroblasts assessed as decrease in IGFBP-3 protein level at 500 ug/ml measured after 72 hrs by immunoblotting analysis; format: functional, tissue-based; settings: dose 500.0 µg/ml; outline: as §5
Primary lung fibroblast [19] = assay: Antifibrotic activity against TGFbeta1-induced fibrosis in human primary lung fibroblasts assessed as decrease in IGFBP-3 protein level at 500 ug/ml treated at 30 mins to 6 hrs post TGFbeta1 stimulation by immunoblotting analysis; format: functional, tissue-based; settings: dose 500.0 µg/ml, time 6.5 hrs; outline: as §2
Primary lung fibroblast [20] = assay: Antifibrotic activity against TGFbeta1-induced fibrosis in human primary lung fibroblasts assessed as decrease in CTGF protein level at 500 ug/ml measured after 72 hrs by immunoblotting analysis; format: functional, tissue-based; settings: dose 500.0 µg/ml; outline: as §5
[21] = Toxicity in bleomycin-induced C57BL/6J mouse lung fibrosis model assessed as improvement in mouse survival relative to control; settings: in vivo
Primary lung fibroblast [22] = assay: Antifibrotic activity in human primary lung fibroblasts assessed as decrease in alpha-SMA protein level at 500 ug/ml measured after 72 hrs by immunoblotting analysis; format: functional, tissue-based; settings: dose 500.0 µg/ml; outline: as §5
Primary lung fibroblast [23] = assay: Antifibrotic activity in human primary lung fibroblasts assessed as decrease in CTGF protein level at 500 ug/ml measured after 72 hrs by immunoblotting analysis; format: functional, tissue-based; settings: dose 500.0 µg/ml; outline: as §5
Mus musculus [24] = assay: Antifibrotic activity against bleomycin-induced C57BL/6J mouse lung fibrosis model assessed as reduction in hydroxyproline level in lung at 2%, po via gavage administered as single dose measured on 14 days by hydroxyproline assay; format: functional, organism-based; settings: time day 14; outline: as §3
Primary lung fibroblast [25] = assay: Antifibrotic activity in against TGFbeta1-induced fibrosis in human primary lung fibroblasts assessed as decrease in collagen type-1 protein level at 500 ug/ml treated at 30 mins to 6 hrs post TGFbeta1 stimulation by immunoblotting analysis; format: functional, tissue-based; settings: dose 500.0 µg/ml, time 6.5 hrs; outline: as §2
Primary lung fibroblast [26] = assay: Antifibrotic activity against TGFbeta1-induced fibrosis in human primary lung fibroblasts assessed as decrease in CTGF protein level at 500 ug/ml treated at 30 mins to 6 hrs post TGFbeta1 stimulation by immunoblotting analysis; format: functional, tissue-based; settings: dose 500.0 µg/ml, time 6.5 hrs; outline: as §2
Primary lung fibroblast [27] = assay: Antifibrotic activity in human primary lung fibroblasts assessed as decrease in fibronectin protein level at 500 ug/ml measured after 72 hrs by immunoblotting analysis; format: functional, tissue-based; settings: dose 500.0 µg/ml; outline: as §5
Primary lung fibroblast [28] = assay: Antifibrotic activity against TGFbeta1-induced fibrosis in human primary lung fibroblasts assessed as decrease in IGFBP-3 protein level at 500 ug/ml measured after 72 hrs by immunoblotting analysis; format: functional, tissue-based; settings: dose 500.0 µg/ml; outline: as §5
Primary lung fibroblast [29] = assay: Antifibrotic activity against TGFbeta1-induced fibrosis in human primary lung fibroblasts assessed as decrease in fibronectin protein level at 500 ug/ml measured after 72 hrs by immunoblotting analysis; format: functional, tissue-based; settings: dose 500.0 µg/ml; outline: as §5
Primary lung fibroblast [30] = assay: Antifibrotic activity against TGFbeta1-induced fibrosis in human primary lung fibroblasts assessed as decrease in COL1A1 expression level at 91 to 500 ug/ml measured after 48 hrs by qRT-PCR analysis; format: functional, tissue-based; settings: dose microg/ml 500, time 48.0 hrs, in the assay text read “at 500 ug/ml” for “at 91 to 500 ug/ml”
Outline: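 Primary fibroblasts were treated for 48 h with TGFβ1 with or without compound (500 μg/mL). Extracted RNA was used for real-time PCR of COL1A1. N = 4, mean ± SD.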

SMILES: CC1(C[S+]([O-])c2ccccc2)COC1 (racemic)
- Activity (Primary lung fibroblast [1]): Active
- Activity (Primary lung fibroblast [2]): Active
- Activity (Primary lung fibroblast [3]): Active
- Activity (Primary lung fibroblast [4]): Active
- Activity (Primary lung fibroblast [5]): Active

- solubility [13]: Soluble
- logP [15]: -0.7
SMILES: CC1(C[S+]([O-])CC2(C)COC2)COC1
- Activity (Primary lung fibroblast [6]): Active
- Activity (Primary lung fibroblast [7]): Active
- Activity (Mus musculus [8]): Active
- Activity (Mus musculus [9]): Active
- Activity (Zone of skin [10]): Active
- Activity (Zone of skin [11]): Active
- Activity (Primary lung fibroblast [12]): Active
- Activity (Primary lung fibroblast [14]): Active
- Activity (Zone of skin [16]): Active
- Activity (Primary lung fibroblast [17]): Active
- Activity (Primary lung fibroblast [18]): Active
- Activity (Primary lung fibroblast [19]): Active
- Activity (Primary lung fibroblast [20]): Active
- Activity [21]: 87.5%
- Activity (Primary lung fibroblast [22]): Active
- Activity (Primary lung fibroblast [23]): Active
- Activity (Mus musculus [24]): Active
- Activity (Primary lung fibroblast [25]): Active
- Activity (Primary lung fibroblast [26]): Active
- Activity (Primary lung fibroblast [27]): Active
- Activity (Primary lung fibroblast [28]): Active
- Activity (Primary lung fibroblast [29]): Active

SMILES: [O-][S+](CC1(F)COC1)c1cccc(F)c1 (racemic)
- Activity (Primary lung fibroblast [30]): Active
